Measured values: ChEMBL document CHEMBL1128436, “Synthesis and biological evaluation of a new series of sterols as potential hypocholesterolemic agents” (1995)
Calls of active or inactive are those of the source. The calls are words filed in the database; no cut-off is given here.

Columns and labels:
CHO [1] = test: Capability of derepressing the transcription of SV40 promoter in CHO cells by luciferase assay; NA= Not active within the test range 0-20 ug/mL; type: functional, cell-based; settings: Cricetulus griseus
Method in brief: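 Counter-screen in CHO clone SV40/LN9, with luciferase driven by the SV40 promoter. Confluent monolayers were given compound at 0.30-20 μg/mL for 24 h in serum-free albumin assay medium, triplicate wells. Lysates were read for luciferase peak luminescence, normalized to lysate protein.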

Cricetinae gen. sp. [2] = test: Total serum cholesterol level with relative to the control value (425(58)) in hamsters at a dose of 0.2% of diet for 1 week; type: functional, Cricetulus griseus
[3] = target: Low-density lipoprotein receptor (Homo sapiens) (UniProt P01130); test: (§1) Capability of derepressing the transcription of Low density lipoprotein receptor promoter in the presence of 25-hydroxycholesterol in CHO cells measured as maximum activity at 20 ug/mL; type: functional, cell-based
Low-density lipoprotein receptor (Homo sapiens), sequence (P01130 whole entry, the tested form may be a part): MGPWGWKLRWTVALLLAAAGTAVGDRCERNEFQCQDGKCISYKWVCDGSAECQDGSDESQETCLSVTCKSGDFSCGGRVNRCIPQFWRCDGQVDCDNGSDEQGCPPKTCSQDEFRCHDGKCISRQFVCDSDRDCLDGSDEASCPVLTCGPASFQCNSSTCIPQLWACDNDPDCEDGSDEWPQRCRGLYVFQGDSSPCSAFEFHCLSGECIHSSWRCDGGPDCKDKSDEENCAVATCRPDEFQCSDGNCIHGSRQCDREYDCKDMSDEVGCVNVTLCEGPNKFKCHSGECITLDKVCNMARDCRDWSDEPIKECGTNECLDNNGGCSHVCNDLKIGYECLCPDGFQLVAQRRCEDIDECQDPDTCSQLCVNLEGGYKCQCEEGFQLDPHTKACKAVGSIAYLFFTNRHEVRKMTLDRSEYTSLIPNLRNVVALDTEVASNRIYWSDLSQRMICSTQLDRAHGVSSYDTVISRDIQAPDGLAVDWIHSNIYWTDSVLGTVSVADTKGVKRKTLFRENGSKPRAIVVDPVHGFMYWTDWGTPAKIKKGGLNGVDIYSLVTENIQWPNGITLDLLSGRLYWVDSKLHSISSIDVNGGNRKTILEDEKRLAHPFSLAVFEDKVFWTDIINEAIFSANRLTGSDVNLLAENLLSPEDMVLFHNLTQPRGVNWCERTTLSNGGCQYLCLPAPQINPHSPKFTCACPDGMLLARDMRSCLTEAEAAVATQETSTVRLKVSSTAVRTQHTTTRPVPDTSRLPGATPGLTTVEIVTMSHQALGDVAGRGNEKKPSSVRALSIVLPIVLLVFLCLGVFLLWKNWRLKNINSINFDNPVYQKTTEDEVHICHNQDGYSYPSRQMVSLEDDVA
Method in brief: (§2)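 Stably transfected CHO clone S27/B30 (LDL receptor promoter fused to firefly luciferase), grown to confluence (2-3 days, 37 °C, 5% CO2). Then 24 h in serum-free assay medium (DMEM/Ham's F-12 3:1, 0.5% bovine albumin) with 25-hydroxycholesterol 0.5 μg/mL plus compound at 0.30-20 μg/mL from ethanol stock, triplicate wells. Lysate luciferase peak light per μg protein (Coomassie). EC30 = concentration giving 30% rise over control. MA = % specific induction at 20 μg/mL.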

[4] = target: Low-density lipoprotein receptor (Homo sapiens) (UniProt P01130); test: Capability of derepressing the transcription of human Low density lipoprotein receptor promoter in the presence of 25-hydroxycholesterol in CHO cells by luciferase assay; type: cell-based; method in brief: as §2
Mesocricetus auratus [5] = species on record: Mesocricetus auratus; test: Serum cholesterol level change relative to the control value (425(58)) in hamsters at a dose of 0.2% of diet for 1 week
Cricetinae gen. sp. [6] = test: Total serum cholesterol level with relative to the control value (366(24)) in hamsters at a dose of 0.2% of diet for 1 week; type: functional, Cricetulus griseus
[7] = target: Low-density lipoprotein receptor (Homo sapiens) (UniProt P01130); test: as §1; type: cell-based; method in brief: as §2
Mesocricetus auratus [8] = species on record: Mesocricetus auratus; test: Serum cholesterol level change relative to the control value (366(24)) in hamsters at a dose of 0.2% of diet for 1 week
Cricetinae gen. sp. [9] = test: Total serum cholesterol level with relative to the control value (333(23)) in hamsters at a dose of 0.2% of diet for 1 week; type: functional, Cricetulus griseus
Mesocricetus auratus [10] = species on record: Mesocricetus auratus; test: Serum cholesterol level change relative to the control value (333(23)) in hamsters at a dose of 0.2% of diet for 1 week
Cricetinae gen. sp. [11] = test: Total serum cholesterol level with relative to the control value (274(23)) in hamsters at a dose of 0.2% of diet for 1 week; type: functional, Cricetulus griseus
Cricetinae gen. sp. [12] = test: Serum cholesterol level change relative to the control value (274(23)) in hamsters at a dose of 0.2% of diet for 1 week; type: functional, Cricetulus griseus
CHO [13] = test: In vitro [1-14C]-acetate]-cholesterol biosynthesis inhibition assay (14CACBI) in CHO cells; neg = Negative :no effect on biosynthesis of cholesterol; type: functional, cell-based; settings: Cricetulus griseus
Method in brief: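 Confluent CHO cells in replicate 100 mm dishes were held 20 h in assay medium without 25-hydroxycholesterol, with ethanol vehicle (0.5% v/v) or compound at 20 μg/mL. [1-14C]acetate was then added (final 1 μCi/mL) for 4 h more. Cells were scraped and sonicated, lipids separated, and the cholesterol band scraped and counted by scintillation.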

Cricetinae gen. sp. [14] = test: Total serum cholesterol level with relative to the control value (313(24)) in hamsters at a dose of 0.2% of diet for 1 week; type: functional, Cricetulus griseus
Mesocricetus auratus [15] = species on record: Mesocricetus auratus; test: Serum cholesterol level change relative to the control value (313(24)) in hamsters at a dose of 0.2% of diet for 1 week
[16] = target: Low-density lipoprotein receptor (Homo sapiens) (UniProt P01130); test: Capability of derepressing the transcription of human Low density lipoprotein receptor promoter in the presence of 25-hydroxycholesterol in CHO cells by luciferase assay; NA= Not active within the test range 0-20 ug/mL; type: cell-based; method in brief: as §2
Mesocricetus auratus [17] = species on record: Mesocricetus auratus; test: Serum cholesterol level changes with relative to the control value (313(24)) in hamsters at a dose of 0.2% of diet for 1 week
[18] = target: Low-density lipoprotein receptor (Homo sapiens) (UniProt P01130); test: Luciferase activity (LDLR/Luc) expressed as light units/microg assayed in LMB the percentage specific light induction of agent over the control at concentration of 20 ug/mL was determined in vitro.; method in brief: as §2
Mesocricetus auratus [19] = species on record: Mesocricetus auratus; test: Serum cholesterol level changes with relative to the control value (333(23)) in hamsters at a dose of 0.2% of diet for 1 week
Cricetinae gen. sp. [20] = test: Total serum cholesterol level with relative to the control value (306(27) in hamsters at a dose of 0.2% of diet for 1 week; type: functional, Cricetulus griseus
Cricetinae gen. sp. [21] = test: Total serum cholesterol level with relative to the control value (320(14)) in hamsters at a dose of 0.2% of diet for 1 week; type: functional, Cricetulus griseus
Cricetinae gen. sp. [22] = test: Total serum cholesterol level with relative to the control value (383(13)) in hamsters at a dose of 0.2% of diet for 1 week; type: functional, Cricetulus griseus
Cricetinae gen. sp. [23] = test: Serum cholesterol level changes with relative to the control value (425(58)) in hamsters at a dose of 0.2% of diet for 1 week; type: functional, Cricetulus griseus
Mesocricetus auratus [24] = species on record: Mesocricetus auratus; test: Serum cholesterol level change relative to the control value (320(14)) in hamsters at a dose of 0.2% of diet for 1 week
Mesocricetus auratus [25] = species on record: Mesocricetus auratus; test: Serum cholesterol level change relative to the control value (383(13)) in hamsters at a dose of 0.2% of diet for 1 week
Mesocricetus auratus [26] = species on record: Mesocricetus auratus; test: Serum cholesterol level change relative to the control value (306(27)) was calculated.i n hamsters at a dose of 0.2% of diet for 1 week
Mesocricetus auratus [27] = species on record: Mesocricetus auratus; test: Serum cholesterol level change relative to the control value (306(27)) in hamsters at a dose of 0.2% of diet for 1 week
Cricetinae gen. sp. [28] = test: Total serum cholesterol level with relative to the control value [383(13)] in hamsters at a dose of 0.2% of diet for 1 week; type: functional, Cricetulus griseus
Mesocricetus auratus [29] = species on record: Mesocricetus auratus; test: Serum cholesterol level change relative to the control value [383(13)] in hamsters at a dose of 0.2% of diet for 1 week

SMILES	Activity (CHO [1])	EC30 [4] [µM]	MA [7] [%]	Activity (CHO [13])	Total cholesterol (Cricetinae gen. sp. [14]) [mg/dL]	further results
Cc1ccc(C[C@H]2C3CC[C@H]4[C@@H]5CC[C@H]([C@H](C)CCCC(C)C)[C@@]5(C)CC[C@@H]4[C@@]3(C)CC[C@H]2O)cc1 (stereo partly specified)	inactive	35				Total cholesterol (Cricetinae gen. sp. [2]): 283 mg/dL; MA [3]: 45%; Relative change (Mesocricetus auratus [5]): -33%
CC(C)CCC[C@@H](C)[C@H]1CC[C@H]2[C@@H]3CCC4[C@H](Cc5ccc(F)cc5)[C@H](O)CC[C@]4(C)[C@H]3CC[C@]12C (stereo partly specified)	inactive	17	80			Total cholesterol (Cricetinae gen. sp. [6]): 181 mg/dL; Relative change (Mesocricetus auratus [8]): -50%
C=CC[C@H]1C2CC[C@H]3[C@@H]4CC[C@H]([C@H](C)CC[C@@H](CC)C(C)C)[C@@]4(C)CC[C@@H]3[C@@]2(C)CC[C@H]1O (stereo partly specified)	inactive	8.2	95			Total cholesterol (Cricetinae gen. sp. [9]): 217 mg/dL; Relative change (Mesocricetus auratus [10]): -35%
CC(C)CCC[C@@H](C)[C@H]1CC[C@H]2[C@@H]3CCC4[C@H](Cc5ccc(Br)cc5)[C@H](O)CC[C@]4(C)[C@H]3CC[C@]12C (stereo partly specified)	inactive	6	57			Total cholesterol (Cricetinae gen. sp. [11]): 160 mg/dL; Relative change (Cricetinae gen. sp. [12]): -42%
C=C(Cl)C[C@H]1C2CC[C@H]3[C@@H]4CC[C@H]([C@H](C)CC[C@@H](CC)C(C)C)[C@@]4(C)CC[C@@H]3[C@@]2(C)CC[C@H]1O (stereo partly specified)	inactive	4.2	120			Total cholesterol (Cricetinae gen. sp. [2]): 241 mg/dL; Relative change (Mesocricetus auratus [5]): -43%
C=CC[C@@H]1C[C@@]2(C)C(CC[C@H]3[C@@H]4CC[C@H]([C@H](C)CCCC(C)C)[C@@]4(C)CC[C@@H]32)C[C@@H]1O (stereo partly specified)	inactive	41	60	Negative	209	Relative change (Mesocricetus auratus [15]): -33%
C=CC[C@H]1C2CC[C@H]3[C@@H]4CC[C@H]([C@H](C)CCCC(C)C)[C@@]4(C)CC[C@@H]3[C@@]2(C)CC[C@@H]1O (stereo partly specified)					198	EC30 [16]: inactive; Relative change (Mesocricetus auratus [17]): -37%
C=C(C)C[C@H]1C2CC[C@H]3[C@@H]4CC[C@H]([C@H](C)CC[C@@H](CC)C(C)C)[C@@]4(C)CC[C@@H]3[C@@]2(C)CC[C@H]1O (stereo partly specified)	inactive	3.1	165			Total cholesterol (Cricetinae gen. sp. [9]): 196 mg/dL; Relative change (Mesocricetus auratus [10]): -41%
C/C=C/C[C@H]1C2CC[C@H]3[C@@H]4CC[C@H]([C@H](C)CCCC(C)C)[C@@]4(C)CC[C@@H]3[C@@]2(C)CC[C@H]1O (stereo partly specified)	inactive	11		Negative	210	MA [18]: 86%; Relative change (Mesocricetus auratus [17]): -33%
C=C(Cl)C[C@H]1C2CC[C@H]3[C@@H]4CC[C@H]([C@H](C)CCCC(C)C)[C@@]4(C)CC[C@@H]3[C@@]2(C)CC[C@H]1O (stereo partly specified)	inactive	1.8	141			Total cholesterol (Cricetinae gen. sp. [9]): 200 mg/dL; Relative change (Mesocricetus auratus [19]): -40%
CC(C)CCC[C@@H](C)[C@H]1CC[C@H]2[C@@H]3CCC4[C@H](Cc5ccccc5)[C@H](O)CC[C@]4(C)[C@H]3CC[C@]12C (stereo partly specified)	inactive	32	44	Negative	202	Relative change (Mesocricetus auratus [15]): -35%
C=CC[C@H]1C2CC[C@H]3[C@@H]4CC[C@H]([C@H](C)CCCC(C)C)[C@@]4(C)CC[C@@H]3[C@@]2(C)CC[C@H]1O (stereo partly specified)	inactive	2.9	127	Negative	167	Total cholesterol (Cricetinae gen. sp. [11]): 188 mg/dL; Total cholesterol (Cricetinae gen. sp. [20]): 151 mg/dL; Total cholesterol (Cricetinae gen. sp. [21]): 168 mg/dL; Total cholesterol (Cricetinae gen. sp. [9]): 199 mg/dL; Total cholesterol (Cricetinae gen. sp. [6]): 174 mg/dL; Total cholesterol (Cricetinae gen. sp. [22]): 197 mg/dL; Total cholesterol (Cricetinae gen. sp. [2]): 213 mg/dL; Relative change (Cricetinae gen. sp. [23]): -50%; Relative change (Cricetinae gen. sp. [12]): -31%; Relative change (Mesocricetus auratus [15]): -47%; Relative change (Mesocricetus auratus [24]): -47%; Relative change (Mesocricetus auratus [10]): -40%; Relative change (Mesocricetus auratus [8]): -53%; Relative change (Mesocricetus auratus [25]): -49%; Relative change (Mesocricetus auratus [26]): -51%
CC(C)CCC[C@@H](C)[C@H]1CC[C@H]2[C@@H]3CCC4[C@H](C/C=C/Cl)[C@H](O)CC[C@]4(C)[C@H]3CC[C@]12C (stereo partly specified)	inactive	2	169	Negative		Total cholesterol (Cricetinae gen. sp. [9]): 185 mg/dL; Relative change (Mesocricetus auratus [10]): -44%
C=CC[C@H]1C2=CCC3C(CC[C@@]4(C)C3CC[C@@H]4[C@H](C)CCCC(C)C)[C@@]2(C)CC[C@H]1O (stereo partly specified)	inactive	3.5	96	Negative		Total cholesterol (Cricetinae gen. sp. [20]): 163 mg/dL; Relative change (Mesocricetus auratus [27]): -47%
CC(C)CCC[C@@H](C)[C@H]1CC[C@H]2[C@@H]3CCC4[C@H](Cc5ccc(I)cc5)[C@H](O)CC[C@]4(C)[C@H]3CC[C@]12C (stereo partly specified)	inactive	2.8	80	Negative		Total cholesterol (Cricetinae gen. sp. [28]): 240 mg/dL; Relative change (Mesocricetus auratus [29]): -37%
C/C=C/C[C@H]1C2CC[C@H]3[C@@H]4CC[C@H]([C@H](C)CCCC(C)C)[C@@]4(C)CC[C@@H]3[C@@]2(C)CC[C@@H]1O (stereo partly specified)					245	EC30 [16]: inactive; Relative change (Mesocricetus auratus [17]): -22%
CCC[C@H]1C2CC[C@H]3[C@@H]4CC[C@H]([C@H](C)CCCC(C)C)[C@@]4(C)CC[C@@H]3[C@@]2(C)CC[C@H]1O (stereo partly specified)	inactive	38	48	Negative		Total cholesterol (Cricetinae gen. sp. [20]): 222 mg/dL; Relative change (Mesocricetus auratus [27]): -27%
CC(C)CCC[C@@H](C)[C@H]1CC[C@H]2[C@@H]3CCC4[C@H](C/C=C\Cl)[C@H](O)CC[C@]4(C)[C@H]3CC[C@]12C (stereo partly specified)						Total cholesterol (Cricetinae gen. sp. [2]): 316 mg/dL; EC30 [16]: inactive; Relative change (Mesocricetus auratus [5]): -26%
